Values belong to the molecule of their own block, whether it stands above or below them. Activity calls are given as the source filed them. No cut-off for these calls is given here.
What was measured:
[1] = target: T1, Sphingosine kinase 2 (Homo sapiens) (UniProt Q9NRA0); experiment: Activity at purified SK2 (unknown origin) using ATP at 250 uM relative to control
T1 sequence (whole entry): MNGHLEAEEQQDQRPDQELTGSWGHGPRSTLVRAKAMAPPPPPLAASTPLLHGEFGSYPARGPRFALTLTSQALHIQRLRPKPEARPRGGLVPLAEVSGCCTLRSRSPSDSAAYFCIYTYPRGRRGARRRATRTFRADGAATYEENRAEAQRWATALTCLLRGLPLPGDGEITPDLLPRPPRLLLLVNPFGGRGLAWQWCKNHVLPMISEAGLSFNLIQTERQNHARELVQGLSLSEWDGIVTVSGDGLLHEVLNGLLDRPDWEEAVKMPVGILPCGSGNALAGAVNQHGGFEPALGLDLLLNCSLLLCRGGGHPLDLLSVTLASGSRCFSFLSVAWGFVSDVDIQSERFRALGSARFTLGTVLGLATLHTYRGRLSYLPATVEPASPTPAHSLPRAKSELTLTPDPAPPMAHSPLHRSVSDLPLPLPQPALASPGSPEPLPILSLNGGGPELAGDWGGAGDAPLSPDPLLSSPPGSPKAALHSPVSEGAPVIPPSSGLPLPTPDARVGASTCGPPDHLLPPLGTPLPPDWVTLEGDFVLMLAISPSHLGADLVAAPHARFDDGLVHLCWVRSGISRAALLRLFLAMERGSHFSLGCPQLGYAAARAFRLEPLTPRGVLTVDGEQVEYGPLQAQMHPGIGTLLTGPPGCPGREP

Sphingosine kinase 1 [2] = target: T2, Sphingosine kinase 1 (Homo sapiens, UniProt Q9NYA1); experiment: Activity at recombinant SK1 (unknown origin) using ATP at 250 uM relative to control
Sphingosine kinase 2 [3] = target: T3, Sphingosine kinase 2 (Homo sapiens, UniProt Q9NRA0); experiment: Inhibition of SK2 (unknown origin)
T3 sequence (Q9NRA0 whole entry): T1 sequence (whole entry)
Method in brief: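 Purified SK2 (37 ng) run 30 min at 30 °C with 10 µM sphingosine complexed to fatty-acid-free BSA (0.2 mg/mL final) and 250 µM [γ-32P]ATP in 10 mM MgCl2. Buffer: 20 mM Tris pH 7.4 with phosphatase/protease inhibitors and 400 mM KCl. Inhibitor added in DMSO; control 5% v/v DMSO. Sphingosine level matches the SK2 Km.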

PAMSC [4] = experiment: Inhibition of DNA synthesis in human PAMSC cells assessed as [3H]-thymidine incorporation into DNA at 300 nM after 24 hrs; format: functional, cell-based
Method in brief: (§1)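 Pulmonary arterial smooth muscle cells were grown to 60% confluency and quiesced 24 h in basal medium with 0.1% eFCS. They were then treated with inhibitor in DMSO (vehicle 0.1% DMSO) for 48 h in complete medium, with [3H]-thymidine (0.25 µCi/mL) added for the final 24 h. Cells were washed with TCA, solubilised in SDS/NaOH and counted by scintillation. Each concentration was run in triplicate.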

[5] = target: T1, Sphingosine kinase 2 (Homo sapiens); conditions: 50 uM
[6] = target: T1, Sphingosine kinase 2 (Homo sapiens); conditions: 1.5 uM
[7] = target: T1, Sphingosine kinase 2 (Homo sapiens); experiment: Inhibition of purified SK2 (unknown origin) using sphingosine and [gamma-32P]ATP as substrate at 50 uM after 30 mins relative to control
Method in brief: (§2)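 Buffer: 20 mM Tris pH 7.4 with EDTA, phosphatase and protease inhibitors, 20% glycerol and 400 mM KCl. Inhibitors were added in DMSO; control was 5% v/v DMSO.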

[8] = Decrease of SK1 expression in human PAMSC cells at 100 nM after 24 hrs by Western blot analysis; format: functional, cell-based
[9] = Decrease of SK1 expression in human PAMSC cells at 100 nM after 24 hrs by Western blot analysis in presence of proteasomal inhibitor MG132; format: functional, cell-based
PAMSC [10] = conditions: Homo sapiens, 10 to 100 nM
Sphingosine kinase 1 [11] = target: T2, Sphingosine kinase 1; experiment: Inhibition of recombinant SK1 (unknown origin) using sphingosine and [gamma-32P]ATP as substrate after 30 mins
[12] = Decrease of SK1 expression in human PAMSC cells at 10 uM after 24 hrs by Western blot analysis; format: functional, cell-based
Sphingosine kinase 2 [13] = target: T3, Sphingosine kinase 2; experiment: Inhibition of purified SK2 (unknown origin) using sphingosine and [gamma-32P]ATP as substrate after 30 mins
Method in brief: as §2

PAMSC [14] = experiment: Inhibition of DNA synthesis in human PAMSC cells assessed as [3H]-thymidine incorporation into DNA at 100 nM to 1 uM after 24 hrs; format: functional, cell-based
Method in brief: as §1

[15] = Decrease of SK1 expression in human PAMSC cells at 10 uM after 24 hrs by Western blot analysis in presence of proteasomal inhibitor MG132; format: functional, cell-based

T2 sequence (Q9NYA1 whole entry): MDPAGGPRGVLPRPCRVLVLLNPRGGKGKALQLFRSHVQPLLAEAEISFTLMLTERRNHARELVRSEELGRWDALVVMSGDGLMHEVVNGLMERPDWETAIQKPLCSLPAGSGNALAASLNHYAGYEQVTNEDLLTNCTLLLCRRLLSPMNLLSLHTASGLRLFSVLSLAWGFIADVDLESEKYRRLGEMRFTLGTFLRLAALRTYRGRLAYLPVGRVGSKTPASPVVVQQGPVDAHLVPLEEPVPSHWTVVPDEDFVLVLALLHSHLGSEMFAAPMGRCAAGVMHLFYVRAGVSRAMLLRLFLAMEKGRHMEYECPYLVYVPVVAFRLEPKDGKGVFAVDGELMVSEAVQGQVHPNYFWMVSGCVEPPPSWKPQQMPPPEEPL

Structure (SMILES): O=C(NCc1ccncc1)C12CC3CC(C1)CC(c1ccc(Cl)cc1)(C3)C2 [ABC-294640]
Ki (Sphingosine kinase 2 [3]): 10 µM

Structure (SMILES): CCCCCCCCCCCCc1ccc(C(=O)N2CCC[C@H]2C(=N)N)cc1
inhibition (PAMSC [4]): inactive | inhibition [5]: Active | inhibition [6]: 73.4%

Structure (SMILES): CCCCCCCCCCCCCC[C@H]1OC[C@H](NC(=S)Nc2c(F)c(F)c(F)c(F)c2F)[C@@H]1O
Activity (Sphingosine kinase 1 [2]): Active

Structure (SMILES): Cc1cc(CS(=O)(=O)c2ccccc2)cc(OCc2ccc(CN3CCC[C@@H]3CO)cc2)c1
Activity [8]: Active | Activity [9]: inactive | inhibition (PAMSC [10]): inactive

Structure (SMILES): CCCCCCCCCCCCCCOCC(O)[C@H](C)N(C)C (single isomer, unassigned)
IC50 (Sphingosine kinase 1 [11]): 27.8 µM | IC50 (Sphingosine kinase 2 [13]): 300 µM

Structure (SMILES): CCCCCCCCCCCCCCC[C@@H](O)[C@H](C)[N+](C)(C)C
Activity (Sphingosine kinase 1 [2]): Active

Further lines, with some results ahead:

Activity [1]: Active | Activity (Sphingosine kinase 1 [2]): Active
Structure (SMILES): CCCCCCCCCCCCC/C=C\[C@@H](O)[C@@H](N)CO

inhibition [7]: 79.2%
Structure (SMILES): CCCCCCCCCCCCC/C=C/[C@@H](O)[C@H](CO)NC(=S)Nc1ccc(F)cc1

inhibition [7]: 53.9%
Structure (SMILES): CCCCCCCCCCCCCC[C@@H](O)[C@@H](O)[C@H](CO)NC(=O)Nc1ccc(C(F)(F)F)cc1

inhibition [7]: Active
Structure (SMILES): CCCCCCCCCCCCC/C=C/[C@@H](O)[C@H](CO)NC(=S)Nc1ccc(C(F)(F)F)cc1

Activity [1]: Active | inhibition [7]: Active | Activity (Sphingosine kinase 1 [2]): Active
Structure (SMILES): CCCCCCCCCCCCCCC[C@@H](O)[C@H](CO)NC(=S)Nc1cccc(F)c1

IC50 (Sphingosine kinase 1 [11]): 69 µM | Activity [1]: Active | inhibition [7]: 80% | IC50 (Sphingosine kinase 2 [13]): 21.8 µM
Structure (SMILES): CCCCCCCCCCCCCCC[C@@H](O)[C@H](CO)NC(=S)Nc1cccc(C(F)(F)F)c1
Activity [12]: inactive

IC50 (Sphingosine kinase 1 [11]): 7.1 µM | IC50 (Sphingosine kinase 2 [13]): 766 µM
Structure (SMILES): CCCCCCCCCCCCCCC[C@@H](O)[C@H](C)N
Activity [12]: Active | Activity (PAMSC [14]): Active | Activity [15]: inactive

inhibition [7]: 64.5%
Structure (SMILES): CCCCCCCCCCCCCC[C@@H](O)[C@@H](O)[C@H](CO)NC(=S)Nc1ccc(F)cc1

From ChEMBL document CHEMBL3132796 (Medchemcomm, 2013)
